Measured values collected from several papers.
Protocols differ between the studies behind these lines.
Target: Tyrosine-protein kinase receptor UFO (AXL, Homo sapiens, UniProt P30530)
Tested at: 1 µM
Sequence (P30530 26-894, as in one of the studies): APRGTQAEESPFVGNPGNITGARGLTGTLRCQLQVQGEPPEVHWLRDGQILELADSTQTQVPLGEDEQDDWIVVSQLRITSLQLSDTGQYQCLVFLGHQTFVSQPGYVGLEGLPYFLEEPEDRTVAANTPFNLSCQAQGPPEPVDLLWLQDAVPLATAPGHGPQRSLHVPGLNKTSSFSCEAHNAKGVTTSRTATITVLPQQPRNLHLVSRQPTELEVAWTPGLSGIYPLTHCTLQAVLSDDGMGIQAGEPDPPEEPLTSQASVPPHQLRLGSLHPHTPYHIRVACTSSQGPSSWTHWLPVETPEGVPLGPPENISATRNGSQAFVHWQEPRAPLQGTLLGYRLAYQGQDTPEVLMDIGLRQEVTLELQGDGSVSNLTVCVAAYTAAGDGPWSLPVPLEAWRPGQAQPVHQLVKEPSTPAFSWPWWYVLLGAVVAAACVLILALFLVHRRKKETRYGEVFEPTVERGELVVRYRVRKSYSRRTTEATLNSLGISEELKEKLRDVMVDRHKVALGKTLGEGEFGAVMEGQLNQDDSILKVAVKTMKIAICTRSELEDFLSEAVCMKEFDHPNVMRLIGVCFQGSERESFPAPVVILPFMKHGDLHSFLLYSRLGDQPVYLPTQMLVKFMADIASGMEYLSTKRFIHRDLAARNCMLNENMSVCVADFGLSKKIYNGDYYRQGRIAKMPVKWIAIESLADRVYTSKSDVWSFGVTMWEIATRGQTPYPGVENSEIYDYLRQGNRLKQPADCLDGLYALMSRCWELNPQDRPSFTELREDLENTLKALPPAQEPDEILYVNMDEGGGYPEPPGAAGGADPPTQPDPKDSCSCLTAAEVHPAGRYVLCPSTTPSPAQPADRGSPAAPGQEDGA

| Structure (SMILES) | assay | measurement | value |
| --- | --- | --- | --- |
| Cc1cc(S(=O)(=O)N[C@H]2CC[C@H](CN3CCN(c4ccc(C5CCC(=O)NC5=O)cc4F)CC3)CC2)ccc1Nc1ncc(C(F)(F)F)c(N2CCC[C@](C)(O)C2)n1 (some centres unmarked) | binding, competition with immobilised ligand | remaining binding | 56% |
| C#Cc1cnc(Nc2ccnc(CO)c2)nc1Nc1ccccc1S(C)(=O)=NC#N (centres unmarked) | enzyme activity, inhibitor | remaining activity | 26.1% |
| C[C@H]1CC[C@H](n2c3cnccc3c3cnc(Nc4ccc5c(n4)CCN(C(=O)CO)C5)nc32)CC1 | binding, competition with immobilised ligand | remaining binding | 81% |
| C[C@]1(O)CCCN(c2nc(Nc3ccc(S(=O)(=O)N[C@H]4CC[C@H](CN5CCN(c6ccc(C7CCC(=O)NC7=O)cc6F)CC5)CC4)cc3Cl)ncc2C(F)(F)F)C1 (some centres unmarked) | binding, competition with immobilised ligand | remaining binding | 98% |
| C=CC(=O)N1CCC([C@@H]2CCNc3c(C(N)=O)c(-c4ccc(Oc5ccccc5)cc4)nn32)CC1 | enzyme activity, inhibitor | inhibition | 0% |
| CN1CCN(C(=O)c2ccc(NC(=O)Nc3ccc(N(C)c4ccnc(Nc5ccc(CS(C)(=O)=O)cc5)n4)cc3)cc2)CC1 | binding, competition with immobilised ligand | remaining binding | 9.7% |
| C=CC(=O)N1CCC[C@@H](n2nc(-c3ccc(Oc4ccccc4)cc3)c3c(N)ncnc32)C1 | enzyme activity, inhibitor | inhibition | 34% |
| C#Cc1cnc(Nc2ccc(CO)nc2)nc1Nc1ccccc1S(C)(=O)=NC#N (centres unmarked) | enzyme activity, inhibitor | remaining activity | 27.6% |
